Experimental data from ChEMBL document CHEMBL2424653, “Crystal structures of hereditary vitamin D-resistant rickets-associated vitamin D receptor mutants R270L and W282R bound to 1,25-dihydroxyvitamin D3 and synthetic ligands” (J Med Chem, 2013).
Changes are numbered by the printed parent chain. Where “and” joins values, the source holds several entries; their conditions need not be identical. Equal entries are not always repeated. Calls of active or inactive are those of the source. The rule behind the calls is not given here.

Assays:
[1] = system: T1, Vitamin D3 receptor (Rattus norvegicus), P13053 [W282R]; conditions: 5 mM
T1 sequence (whole entry): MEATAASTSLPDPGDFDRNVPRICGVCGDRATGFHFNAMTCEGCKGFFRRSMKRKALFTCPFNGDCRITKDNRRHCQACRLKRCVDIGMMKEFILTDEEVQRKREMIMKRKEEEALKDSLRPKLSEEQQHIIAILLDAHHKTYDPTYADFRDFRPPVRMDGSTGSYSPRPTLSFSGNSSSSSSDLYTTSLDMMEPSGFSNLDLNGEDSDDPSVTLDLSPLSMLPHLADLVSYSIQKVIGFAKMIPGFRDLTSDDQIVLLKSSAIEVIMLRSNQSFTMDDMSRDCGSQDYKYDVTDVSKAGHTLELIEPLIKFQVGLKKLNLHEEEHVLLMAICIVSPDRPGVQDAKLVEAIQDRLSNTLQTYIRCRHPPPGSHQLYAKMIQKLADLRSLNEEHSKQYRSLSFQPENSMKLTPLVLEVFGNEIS

[2] = system: T2, Vitamin D3 receptor (Rattus norvegicus), P13053 [R270L]; conditions: 5 mM
T2 sequence (whole entry): T1 sequence (whole entry) with R270L, R282W

[3] = target: T3, Vitamin D3 receptor (Rattus norvegicus) (UniProt P13053); conditions: 5 mM
T3 sequence (whole entry): T1 sequence (whole entry) with R282W

[4] = system: T4, Vitamin D3 receptor (Homo sapiens), P11473 [R274L]; experiment: Transactivation of human full length VDR R274L mutant expressed in COS7 cells after 24 rs by luciferase reporter gene assay relative to 1,25(OH)2D3; type: cell-based; conditions: COS-7
T4 sequence (whole entry): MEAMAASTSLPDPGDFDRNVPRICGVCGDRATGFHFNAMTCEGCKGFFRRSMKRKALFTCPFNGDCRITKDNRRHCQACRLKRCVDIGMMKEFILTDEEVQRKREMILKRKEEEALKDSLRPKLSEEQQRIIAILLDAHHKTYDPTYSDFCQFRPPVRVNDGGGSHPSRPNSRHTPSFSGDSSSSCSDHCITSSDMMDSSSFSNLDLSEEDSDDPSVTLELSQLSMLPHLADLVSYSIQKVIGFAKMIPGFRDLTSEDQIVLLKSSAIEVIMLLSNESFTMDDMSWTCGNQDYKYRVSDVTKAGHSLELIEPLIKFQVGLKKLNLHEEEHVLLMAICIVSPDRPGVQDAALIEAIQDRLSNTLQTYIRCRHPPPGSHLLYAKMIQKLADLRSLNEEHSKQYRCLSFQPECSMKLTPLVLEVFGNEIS
Procedure, shortened: (§1)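 COS-7 cells grown in DMEM with 5% FCS, seeded at 2 × 10^4 per well. After 24 h, lipofected with mutant full-length hVDR expression plasmid, SPPx3-TK-Luc reporter (three mouse osteopontin VDRE copies) and sea pansy luciferase internal control. Medium changed after 4 h to 5% charcoal-treated FCS. Next day, ligand or ethanol vehicle added for 24 h. Lysate firefly luciferase normalized to the internal control. Triplicate.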

[5] = system: T4, Vitamin D3 receptor (Homo sapiens), P11473 [R274L]; experiment: Agonist activity at human full length VDR R274L mutant expressed in COS7 cells after 24 rs by luciferase reporter gene assay; type: cell-based; conditions: COS-7
Procedure, shortened: as §1

[6] = target: T5, Vitamin D3 receptor (Homo sapiens) (UniProt P11473); experiment: Agonist activity at human full length VDR W282R mutant expressed in COS7 cells after 24 rs by luciferase reporter gene assay; type: cell-based; conditions: COS-7
T5 sequence (whole entry): T4 sequence (whole entry) with L274R
Procedure, shortened: as §1

SMILES | Activity [5] | Activity [6] | other results
C=C1/C(=C\C=C2/CCC[C@]3(C)[C@@H]([C@H](C)CCCC(C)(C)O)CC[C@@H]23)C[C@@H](O)C[C@@H]1O | – | – | ΔTm [1]: 0.1 °C; ΔTm [2]: 2.5 °C; ΔTm [3]: 8.4 °C
CCC(O)(CC)CS[C@@H](C)C1=CC[C@H]2/C(=C/C=C3C[C@@H](O)C(=CCO)[C@H](O)C3)CCC[C@]12C | – | – | fold change (FC) [4]: 130 and 46
C[C@H](CCCC(C)(C)O)[C@H]1CC[C@H]2/C(=C/C=C3/C[C@@H](O)[C@@](C)(O)[C@H](OCCCO)C3)CCC[C@]12C | inactive | – | –
C[C@H](CCCC(C)(C)O)[C@H]1CC[C@H]2/C(=C/C=C3/C[C@@H](O)[C@@](C)(O)[C@H](OCCCCO)C3)CCC[C@]12C | inactive | – | –
C[C@H](CCCC(C)(C)O)[C@H]1CC[C@H]2/C(=C/C=C3/C[C@@H](O)C[C@H](OCCCCO)C3)CCC[C@]12C | Active | – | –
C=CC[C@@H]1CC[C@]2(C)[C@@H]([C@H](C)CCCC(C)(C)O)CC[C@H]2/C1=C/C=C1C[C@@H](O)C(=CCO)[C@H](O)C1 | – | inactive | –
C[C@H](CCCC(C)(C)O)[C@H]1CC[C@H]2/C(=C/C=C3C[C@@H](O)C(=CCO)[C@H](O)C3)[C@H](CCCO)CC[C@]12C | – | inactive | –
C[C@H](CCCC(C)(C)O)[C@H]1CC[C@H]2/C(=C/C=C3/C[C@@H](O)[C@@](C)(O)[C@H](OCCO)C3)CCC[C@]12C | inactive | – | –
CCCC[C@@H]1CC[C@]2(C)[C@@H]([C@H](C)CCCC(C)(C)O)CC[C@H]2/C1=C/C=C1C[C@@H](O)C[C@H](O)C1 | – | inactive | –
C[C@H](CCCC(C)(C)O)[C@H]1CC[C@H]2/C(=C/C=C3/C[C@@H](O)C[C@H](OCCO)C3)CCC[C@]12C | Active | – | –
